{"data": "Measured values of several laboratories", "organism": "Streptococcus pneumoniae", "note": "Each line is one published result; the experiments were not run side by side."}
{"Compound": "CN(C)[C@@H]1C(O)=C(C(N)=O)C(=O)[C@@]2(O)C(O)=C3C(=O)c4c(cc5ccc(-c6cccnc6)cc5c4O)C[C@H]3C[C@@H]12", "assay": "microbial growth, broth dilution", "system": "ATCC49619", "endpoint": "MIC", "value": "32 µg/mL"}
{"Compound": "CC[C@H]1OC(=O)[C@H](C)[C@@H](O[C@H]2C[C@@](C)(OC)[C@@H](O)[C@H](C)O2)[C@H](C)[C@@H](O[C@@H]2O[C@H](C)C[C@H](N(C)C)[C@H]2O)[C@](C)(OC)C[C@@H](C)C(=O)[C@H](C)[C@@H](O)[C@]1(C)O", "assay": "microbial growth", "endpoint": "MIC90", "value": "256 µg/mL"}
{"Compound": "O=C(O)CN1C(=O)/C(=C/c2ccc(-c3ccc(N(c4ccccc4)c4ccccc4)cc3)cc2)SC1=S", "assay": "microbial killing, broth dilution", "system": "ATCC49619", "endpoint": "MBC", "value": "500 µg/mL"}
{"Compound": "O=c1[nH]cc(F)c(=O)[nH]1", "assay": "microbial killing, broth dilution", "setting": "48 h", "endpoint": "MBC", "value": "0.25 µg/mL"}
{"Compound": "CN(C)c1cc(CNCC(C)(C)C)c(O)c2c1C[C@H]1C[C@H]3[C@H](N(C)C)C(O)=C(C(N)=O)C(=O)[C@@]3(O)C(O)=C1C2=O", "assay": "microbial growth", "system": "157E", "endpoint": "MIC", "value": "< 0.06 µg/mL"}
{"Compound": "CN(C)c1ccc(-c2ccc3cc4c(c(O)c3c2)C(=O)C2=C(O)[C@]3(O)C(=O)C(C(N)=O)=C(O)[C@@H](N(C)C)[C@@H]3C[C@@H]2C4)cc1", "assay": "microbial growth, broth dilution", "system": "ATCC49619", "endpoint": "MIC", "value": "32 µg/mL"}
{"Compound": "O=C(O)CN1C(=O)/C(=C/c2c3ccccc3c(-c3ccc(N(c4ccccc4)c4ccccc4)cc3)c3ccccc23)NC1=S", "assay": "microbial killing, broth dilution", "system": "ATCC49619", "endpoint": "MBC", "value": "> 1000 µg/mL"}
{"Compound": "COc1cc(Cc2cnc(N)nc2N)cc(OC)c1OC", "assay": "microbial killing, broth dilution", "setting": "48 h", "endpoint": "MBC", "value": "0.25 µg/mL"}
